In one series the test system is HeLa. Nature of the series: Cytotoxicity against human HeLa cells assessed as reduction in cell viability at 0.1 to 100 uM incubated for 24 to 48 hrs by Alamar blue colorimetric assay. In kind it is cell-based. The conditions noted are these: dose lower 0.1 µM, time lower 24 hrs, dose upper 100 µM, time upper 48 hrs. Put shortly: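 Resazurin (alamarBlue) metabolic viability read-out in HeLa cells exposed for 24 and 48 h to 0.1, 1, 10, 50 and 100 μM compound.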
A general note: The colour change of resazurin is a common sign of viable cells or microbes.

Series [1] deals with Amyloid-beta precursor protein (Homo sapiens) (UniProt P05067). Description: Disaggregation of aggregated huamn amyloid beta (1 to 42) fibrils in human SH-SY5Y cells assessed as decrease the area of foci to basal levels at 50 uM for 12 hour by confocal microscopy relative to control. Type of series: cell-based. Put shortly: (§1)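 SH-SY5Y cells were loaded for 16 h with preaggregated synthetic Aβ1–42, then given compound at 50 μM for a further 12 h in 0.5% EtOH vehicle. Cells were fixed, stained with Proteostat and imaged by confocal microscopy. Number and average area of aggregate foci per cell were scored over 10–20 fields, n = 2, about 370 cells per condition. Data are mean ± SD, unpaired t test.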

Series [2] concerns the target Heat shock protein beta-1 (Homo sapiens) (UniProt P04792). Nature of the series: Disaggregation of protein aggregates in human HeLa cells expressing HSP27:GFP assessed as number of HSP27:GFP foci per cell at 50 uM for 12 hr in presence of nilotinib by green fluorescent protein based confocal microscopy (rvb = 0.71). Summed up:
(§2)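 Sensor HeLa cells (HSP27:GFP) were kept for 48 h with 5 μM nilotinib, and 50 μM compound was co-added for the final 12 h in 0.5% EtOH vehicle. Green foci per cell (count and mean area) were quantified by fluorescence microscopy. Data are mean ± SD, n = 4–10, about 4700 cells per condition. Comparison was against nilotinib alone by unpaired t test.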

The target of series [3] is Amyloid-beta precursor protein (Homo sapiens) (UniProt P05067). Description: Inhibition of amyloid beta (1 to 42) (unknown origin) aggregation assessed as reduction in fluorescence intensity at 20 uM measured upto 30 h by thioflavin-T fluorescence assay. Summed up:
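Aβ1–42 peptide (10 μM) fibrillation with 20 μM compound was followed over time by thioflavin-T fluorescence, with quercetin as positive control. Inhibition was judged from reduction of final fluorescence intensity.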

For series [4], the target named is Heat shock protein beta-1 (Homo sapiens) (UniProt P04792). Description: Disaggregation of protein aggregates in human HeLa cells expressing HSP27:GFP assessed as HSP27:GFP foci area per cell cell at 50 uM for 12 hr in presence of nilotinib by green fluorescent protein based confocal microscopy (rvb = 0.71). Put shortly: as §2
Series [5] deals with Amyloid-beta precursor protein (Homo sapiens) (UniProt P05067). Description: Disaggregation of aggregated human amyloid beta (1 to 42) preformed fibrils in human SH-SY5Y cells assessed as decrease the number of foci to basal levels at 50 uM for 12 hrs by confocal microscopy relative to control. Type of series: cell-based. Summed up: as §1
In series [6] the target is Heat shock protein beta-1 (Homo sapiens) (UniProt P04792). Description: Aggregation in human HeLa cells expressing HSP27:GFP protein in sensor assessed as HSP27:GFP foci area per cell at 5 uM incubated for 48 hrs by green fluorescent protein based confocal microscopy (rvb = 0.6). Summed up:
(§3)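 HeLa cells stably expressing the HSP27:GFP aggregation sensor were exposed to 5 μM nilotinib for 48 h in 0.5% EtOH vehicle. Sensor relocalization to foci was imaged by fluorescence microscopy, and green foci number and average area per cell were scored. Data are mean ± SD, n = 4–10, about 4700 cells per condition, compared by unpaired Student's t test.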

Series [7] has the same target. Description: Aggregation in human HeLa cells expressing HSP27:GFP protein sensor assessed as number of HSP27:GFP foci per cell at 5 uM incubated for 48 hr by green fluorescent protein based confocal microscopy (rvb = 0.71). Summed up: as §3

Calls of active or inactive are those of the source. No cut-off for these calls is given here.

Sequence of Heat shock protein beta-1 (Homo sapiens) (P04792 whole entry): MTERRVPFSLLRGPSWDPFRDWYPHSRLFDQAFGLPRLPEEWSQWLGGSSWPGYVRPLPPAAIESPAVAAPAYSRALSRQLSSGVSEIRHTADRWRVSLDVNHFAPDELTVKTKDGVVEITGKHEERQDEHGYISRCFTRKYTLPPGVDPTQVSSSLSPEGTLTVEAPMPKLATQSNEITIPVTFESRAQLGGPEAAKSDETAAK
Sequence of Amyloid-beta precursor protein (Homo sapiens) (P05067 whole entry): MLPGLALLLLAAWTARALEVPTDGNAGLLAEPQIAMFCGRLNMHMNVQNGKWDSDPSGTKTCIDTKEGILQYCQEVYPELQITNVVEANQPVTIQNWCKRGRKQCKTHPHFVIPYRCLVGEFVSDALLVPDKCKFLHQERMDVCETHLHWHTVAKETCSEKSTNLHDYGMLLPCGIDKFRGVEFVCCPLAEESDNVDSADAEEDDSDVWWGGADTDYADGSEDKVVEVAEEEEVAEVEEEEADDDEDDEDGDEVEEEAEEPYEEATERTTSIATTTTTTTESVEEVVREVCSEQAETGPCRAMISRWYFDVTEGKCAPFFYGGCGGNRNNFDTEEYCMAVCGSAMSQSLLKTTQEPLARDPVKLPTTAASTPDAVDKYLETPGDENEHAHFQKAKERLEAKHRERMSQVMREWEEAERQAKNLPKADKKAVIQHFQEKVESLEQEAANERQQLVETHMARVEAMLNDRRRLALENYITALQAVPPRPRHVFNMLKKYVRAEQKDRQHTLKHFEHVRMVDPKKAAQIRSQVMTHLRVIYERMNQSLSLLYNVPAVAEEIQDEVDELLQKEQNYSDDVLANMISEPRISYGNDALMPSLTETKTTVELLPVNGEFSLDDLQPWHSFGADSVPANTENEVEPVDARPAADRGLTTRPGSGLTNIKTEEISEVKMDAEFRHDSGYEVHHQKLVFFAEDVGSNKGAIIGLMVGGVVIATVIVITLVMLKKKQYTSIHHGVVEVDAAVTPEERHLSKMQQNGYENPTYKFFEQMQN

Turning to `CC(C)CCC[C@@H](C)[C@H]1CC[C@H]2[C@@H]3CC=C4c5c(nc6ccc(Cl)cc6c5-c5ccccc5)CC[C@]4(C)[C@H]3CC[C@]12C`, the Activity result was “Non-Toxic” with HeLa, 50% in series [2] and 50% in series [4]. Further, in series [1], the outcome was Active. The inhibition entry in series [3] was “inactive”. Besides, the result in series [5] was inactive.

With `CC(C)CCC[C@@H](C)[C@H]1CC[C@H]2[C@@H]3CC=C4c5c(nc6ccccc6c5-c5ccccc5)CC[C@]4(C)[C@H]3CC[C@]12C`, the Activity entry is “Non-Toxic” with HeLa, 50% in series [2] and 50% in series [4]. The result in series [1] was inactive. In addition, the inhibition entry in series [3] is “inactive”. The result in series [5] was Active.

Regarding `Cc1cn(-c2cc(NC(=O)c3ccc(C)c(Nc4nccc(-c5cccnc5)n4)c3)cc(C(F)(F)F)c2)cn1`, the Activity amounted to 7.5 um2 in series [6] and 3.96 in series [7].

In the case of `Cc1c2c(nc3ccccc13)CC[C@@]1(C)C2=CC[C@H]2[C@@H]3CC[C@H]([C@H](C)CCCC(C)C)[C@@]3(C)CC[C@@H]21`, the figures for the Activity result (with HeLa; in series [2]; in series [4]) were “Non-Toxic”, 50% and 50%, respectively. In addition, the outcome in series [1] was inactive. Moreover, in series [3], the inhibition result is “Active”. Also, the outcome in series [5] was Active.

As to `CC(C)CCC[C@@H](C)[C@H]1CC[C@H]2[C@@H]3CC=C4c5c(nc6ccc(Cl)cc6c5-c5ccccc5Cl)CC[C@]4(C)[C@H]3CC[C@]12C`, the results for the Activity result (in the series with HeLa; in series [2]; in series [4]) were “Non-Toxic”, 50% and 50%, respectively. For the same compound, the outcome in series [1] was inactive. The inhibition entry in series [3] was “Active”. The result in series [5] was Active.

The record behind these values is ChEMBL document CHEMBL5036371, “Steroid-Quinoline Hybrids for Disruption and Reversion of Protein Aggregation Processes” (ACS Med Chem Lett, 2022).
